According to ChEMBL document CHEMBL4219233, “Discovery and evaluation of nNav1.5 sodium channel blockers with potent cell invasion inhibitory activity in breast cancer cells” (Bioorg Med Chem, 2018):

Key:
[1] = Cytotoxicity against human MDA-MB-231 cells assessed as reduction in cell viability after 24 hrs by MTS assay; format: cell-based
Summary of the method: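 Cells are seeded at 10^4/well in 5% FBS/DMEM and grown 24 h at 37 °C, 5% CO2. They are then exposed 24 h to 1, 5, 10 or […] μM compound or vehicle (0.25% DMSO in PBS), with 5 wells per concentration. MTS is added for 30 min and absorbance read at 490 nm. The maximum non-toxic concentration is judged against vehicle, mean of five repeats.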

[2] = target: T1, Sodium channel protein type 5 subunit alpha (Homo sapiens, UniProt Q14524); test: Inhibition of neonatal Nav1.5 in human MDA-MB-231 cells assessed as reduction in inward sodium peak current at 10 uM at -100 mV holding potential after 5 to 10 mins by whole cell patch clamp method relative to control; format: cell-based; conditions: MDA-MB-231, human
Summary of the method: (§1)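 Whole-cell voltage clamp is used, with capacitance and series resistance compensated 60% and P/2 leak subtraction. Cells are perifused with PSS (mM: NaCl 140, KCl 4, MgCl2 1, CaCl2 2, NaH2PO4 0.33, glucose 11.1, HEPES 10; pH 7.4), with or without compound (final 0.2% DMSO), for 5–10 min. Peak INa is evoked by 30 ms steps from −100 to −5 mV. Percent block is taken from peak current. The concentration-response over 0.1–100 μM is Hill-fitted.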
Target sequence in this assay (Q14524 whole entry, the tested form may be a part): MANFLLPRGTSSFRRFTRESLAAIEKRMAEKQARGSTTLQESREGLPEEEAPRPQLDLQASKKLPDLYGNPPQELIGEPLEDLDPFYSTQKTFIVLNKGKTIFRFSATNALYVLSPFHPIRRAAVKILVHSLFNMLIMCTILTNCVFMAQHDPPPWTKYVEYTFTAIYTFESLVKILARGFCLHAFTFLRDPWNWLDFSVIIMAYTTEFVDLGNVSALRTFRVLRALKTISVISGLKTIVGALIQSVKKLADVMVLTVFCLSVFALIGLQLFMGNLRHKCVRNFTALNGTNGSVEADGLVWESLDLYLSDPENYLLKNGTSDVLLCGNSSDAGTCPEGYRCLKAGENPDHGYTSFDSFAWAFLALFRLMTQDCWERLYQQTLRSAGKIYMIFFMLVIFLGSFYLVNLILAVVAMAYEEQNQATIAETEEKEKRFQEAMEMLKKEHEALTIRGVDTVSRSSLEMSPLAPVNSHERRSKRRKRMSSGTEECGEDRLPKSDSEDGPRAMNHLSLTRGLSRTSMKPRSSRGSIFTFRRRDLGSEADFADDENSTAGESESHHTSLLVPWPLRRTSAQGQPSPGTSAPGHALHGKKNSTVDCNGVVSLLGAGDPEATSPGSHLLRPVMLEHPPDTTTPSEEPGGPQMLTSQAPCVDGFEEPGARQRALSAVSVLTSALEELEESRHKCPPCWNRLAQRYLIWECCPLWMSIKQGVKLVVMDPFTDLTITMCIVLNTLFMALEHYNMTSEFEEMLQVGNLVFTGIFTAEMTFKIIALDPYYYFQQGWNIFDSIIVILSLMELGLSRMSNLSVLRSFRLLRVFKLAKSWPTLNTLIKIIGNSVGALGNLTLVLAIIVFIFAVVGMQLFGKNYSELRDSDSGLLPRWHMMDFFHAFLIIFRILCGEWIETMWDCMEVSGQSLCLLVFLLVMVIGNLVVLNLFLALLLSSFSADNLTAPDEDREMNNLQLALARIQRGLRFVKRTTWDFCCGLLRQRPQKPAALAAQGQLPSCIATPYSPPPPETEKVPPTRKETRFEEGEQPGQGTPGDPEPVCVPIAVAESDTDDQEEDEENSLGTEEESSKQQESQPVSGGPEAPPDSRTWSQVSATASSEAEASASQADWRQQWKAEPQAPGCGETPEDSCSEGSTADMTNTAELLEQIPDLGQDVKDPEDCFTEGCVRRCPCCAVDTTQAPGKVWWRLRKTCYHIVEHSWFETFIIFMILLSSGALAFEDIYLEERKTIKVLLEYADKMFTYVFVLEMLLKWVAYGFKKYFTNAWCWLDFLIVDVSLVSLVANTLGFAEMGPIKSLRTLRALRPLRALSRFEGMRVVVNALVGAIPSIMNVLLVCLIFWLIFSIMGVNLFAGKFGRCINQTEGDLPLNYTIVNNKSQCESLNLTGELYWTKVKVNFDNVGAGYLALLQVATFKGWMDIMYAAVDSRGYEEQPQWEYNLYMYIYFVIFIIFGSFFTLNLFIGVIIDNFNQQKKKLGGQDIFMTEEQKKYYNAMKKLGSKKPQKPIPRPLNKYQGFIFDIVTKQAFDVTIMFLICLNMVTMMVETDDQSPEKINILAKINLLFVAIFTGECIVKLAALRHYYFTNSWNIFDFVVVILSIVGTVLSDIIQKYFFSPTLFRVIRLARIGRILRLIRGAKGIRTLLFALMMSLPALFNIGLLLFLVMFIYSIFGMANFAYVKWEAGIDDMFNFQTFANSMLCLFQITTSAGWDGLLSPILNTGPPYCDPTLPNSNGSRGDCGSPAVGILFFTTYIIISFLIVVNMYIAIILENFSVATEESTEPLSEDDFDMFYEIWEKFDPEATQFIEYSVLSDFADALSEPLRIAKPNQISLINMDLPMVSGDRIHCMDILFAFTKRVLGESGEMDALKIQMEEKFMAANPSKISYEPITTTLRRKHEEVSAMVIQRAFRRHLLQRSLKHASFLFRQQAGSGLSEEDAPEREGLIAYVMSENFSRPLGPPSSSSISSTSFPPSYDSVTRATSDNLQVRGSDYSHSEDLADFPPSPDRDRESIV

[3] = test system: MDA-MB-231; conditions: Homo sapiens, 30 uM
[4] = target: T1, Sodium channel protein type 5 subunit alpha; test: Inhibition of neonatal Nav1.5 in human MDA-MB-231 cells assessed as reduction in inward sodium peak current at 1 uM at -100 mV holding potential after 5 to 10 mins by whole cell patch clamp method relative to control; format: cell-based; conditions: MDA-MB-231, human
Summary of the method: (§2)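 Whole-cell voltage clamp on MDA-MB-231 cells grown in 5% FBS DMEM, with 60% capacitance and series-resistance compensation and P/2 leak subtraction. Cells were perifused with PSS (mM: NaCl 140, KCl 4, MgCl2 1, CaCl2 2, NaH2PO4 0.33, glucose 11.1, HEPES 10; pH 7.4) with 0.2% DMSO, and compound was applied 5–10 min (final 0.1–100 μM). Peak INa was evoked by 30 ms steps from −100 to −5 mV. Percent block was taken against control, followed by wash-out.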
Target sequence in this assay (Q14524 whole entry, the tested form may be a part): as above

[5] = test system: MDA-MB-231; test: Anti-invasive activity against human MDA-MB-231 cells at 1 uM after 24 hrs by Hema staining based microscopic method relative to control; format: functional; conditions: MDA-MB-231, 24 h
Summary of the method: (§3)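 Matrigel-coated transwell invasion chambers are hydrated 2 h at 37 °C, with 5% FBS/DMEM above and 10% FBS/DMEM below as chemoattractant. 4 × 10^4 cells go in the upper chamber. Compound or vehicle (0.2% DMSO in PBS) is added to both chambers. After 24 h at 37 °C, 5% CO2, invaded cells are fixed, Hema-stained and counted in five membrane regions. Counts are normalized to solvent control, mean ± SD.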

[6] = target: T1, Sodium channel protein type 5 subunit alpha; test: Inhibition of neonatal Nav1.5 in human MDA-MB-231 cells assessed as reduction in inward sodium peak current at -100 mV holding potential after 5 to 10 mins by whole cell patch clamp method; format: cell-based; summary of the method: as §1
Target sequence in this assay (Q14524 whole entry, looked up, the tested form may be a part): as the sequence (Q14524 whole entry, the tested form may be a part) above

[7] = target: T1, Sodium channel protein type 5 subunit alpha; test: Inhibition of neonatal Nav1.5 in human MDA-MB-231 cells assessed as reduction in inward sodium peak current at 100 uM at -100 mV holding potential after 5 to 10 mins by whole cell patch clamp method relative to control; format: cell-based; conditions: MDA-MB-231, human; summary of the method: as §2
Target sequence in this assay (Q14524 whole entry, the tested form may be a part): as above

[8] = target: T1, Sodium channel protein type 5 subunit alpha; test: Inhibition of neonatal Nav1.5 in human MDA-MB-231 cells assessed as reduction in inward sodium peak current by measuring half activation potential at 10 uM at -100 mV holding potential after 5 to 10 mins by whole cell patch clamp method (reference value: -30.7 +/- 0.9 mV); format: cell-based; conditions: mda-mb-231, 10 µM
Target sequence in this assay (Q14524 whole entry, the tested form may be a part): as above

[9] = target: T1, Sodium channel protein type 5 subunit alpha; test: Inhibition of neonatal Nav1.5 in human MDA-MB-231 cells assessed as reduction in inward sodium peak current by measuring half inactivation potential at 10 uM at -100 mV holding potential after 5 to 10 mins by whole cell patch clamp method (reference value: -66 +/- 2.5 mV); format: cell-based; conditions: mda-mb-231, 10 µM
Target sequence in this assay (Q14524 whole entry, the tested form may be a part): as above

[10] = test system: MDA-MB-231; test: Anti-invasive activity against human MDA-MB-231 cells at 0.1 uM after 24 hrs by Hema staining based microscopic method relative to control; format: functional; conditions: MDA-MB-231, 24 h; summary of the method: as §3
[11] = target: T1, Sodium channel protein type 5 subunit alpha; test: Reversible inhibition of neonatal Nav1.5 in human MDA-MB-231 cells assessed as reduction in sodium peak current elecited for membrane depolarization from -100 mV to -5 mV by measuring remaining current amplitude at 0.1 to 100 uM at -100 mV holding potential treated for 5 to 10 mins followed by compound washout by whole cell patch clamp method relative to control
Target sequence in this assay (Q14524 whole entry, the tested form may be a part): as above

[12] = target: T1, Sodium channel protein type 5 subunit alpha; test: Irreversible inhibition of neonatal Nav1.5 in human MDA-MB-231 cells assessed as reduction in sodium peak current elecited for membrane depolarization from -100 mV to -5 mV at -100 mV holding potential treated for 5 to 10 mins followed by compound washout by whole cell patch clamp method relative to control; format: cell-based; summary of the method: as §2
[13] = target: T1, Sodium channel protein type 5 subunit alpha; test: Inhibition of neonatal Nav1.5 in human MDA-MB-231 cells assessed as reduction in inward sodium peak current by measuring half activation potential at 10 uM at -100 mV holding potential after 5 to 10 mins by whole cell patch clamp method (reference value: -33 +/- 1.2 mV); format: cell-based; conditions: mda-mb-231, 10 µM
[14] = target: T1, Sodium channel protein type 5 subunit alpha; test: Inhibition of neonatal Nav1.5 in human MDA-MB-231 cells assessed as reduction in inward sodium peak current by measuring half inactivation potential at 10 uM at -100 mV holding potential after 5 to 10 mins by whole cell patch clamp method (reference value: -71.6 +/- 0.4 mV); format: cell-based; conditions: mda-mb-231, 10 µM

**Q.** Which MNTC at 24 h [1] does the source give for `CC(C)(C)CCCCNCCCN1CCCCC1` here?
**A.** 10 µM

**Q.** What about the inhibition at 10 µM [2] of the same compound?
**A.** 30%

**Q.** Which MNTC at 24 h [1] does the source give for `Fc1ccc(C(CCCNCCCc2ccccc2)c2ccc(F)cc2)cc1` here?
**A.** 10 µM

**Q.** And the inhibition at 10 µM [2]?
**A.** 30%

**Q.** For `NC1=N[C@H](O)[C@H]2[C@H]3O[C@]4(O)O[C@@H]([C@@H](O)[C@@]2(N1)[C@@H]4O)[C@]3(O)CO` [TETRODOTOXIN], which MNTC at 24 h [1] is on record?
**A.** 30 µM

**Q.** What about the inhibition [3] of the same compound?
**A.** 31.5%

**Q.** For `Fc1ccc(CCCCNCCCN2CCCCC2)cc1`, which MNTC at 24 h [1] is on record?
**A.** > 25 µM

**Q.** And the inhibition at 10 µM [2]?
**A.** 60%

**Q.** And the inhibition at 1 µM [4]?
**A.** 25%

**Q.** What about the inhibition at 1 µM [5] of the same compound?
**A.** 28%

**Q.** What about the IC50 [6] of the same compound?
**A.** 5.9 µM

**Q.** What about the inhibition at 100 µM [7] of the same compound?
**A.** > 95%

**Q.** And the V1/2 [8]?
**A.** -36.8 mV

**Q.** And the V1/2 [9]?
**A.** -77.5 mV

**Q.** And the inhibition at 0.1 µM [10]?
**A.** 20%

**Q.** And the Activity [11]?
**A.** 17.4%

**Q.** What does the source list for `Fc1ccc(C(CCCNCCCN2CCCCC2)c2ccc(F)cc2)cc1`?
**A.** MNTC at 24 h [1]: 5 µM; inhibition at 10 µM [2]: 50%; inhibition at 1 µM [4]: 34.9%; inhibition at 1 µM [5]: 30.3%; inhibition (INH) [12]: Dose-dependent effect; IC50 [6]: 4.8 µM; inhibition at 100 µM [7]: > 95%; V1/2 [13]: -34.9 mV; V1/2 [14]: -88.6 mV; inhibition at 0.1 µM [10]: 20%

**Q.** What does the source list for `Fc1ccc(C(CCCNCCc2ccccc2)c2ccc(F)cc2)cc1`?
**A.** MNTC at 24 h [1]: 10 µM; inhibition at 10 µM [2]: 30%
